Assay results taken from ChEMBL document CHEMBL1141447, “Nitrogen-containing verticillene diterpenoids from the Taiwanese soft coral Cespitularia taeniata” (2007).
Values after ≈ are worked out from the molar mass of the structure shown. Active and inactive are the calls of the source. The rule behind the calls is not given here.

Assays:
Micrococcus luteus = experiment: Antimicrobial activity against Micrococcus luteus IFM2066; type: functional
Staphylococcus aureus = experiment: Antimicrobial activity against Staphylococcus aureus 209P; type: functional, organism-based
KB = experiment: Cytotoxicity against human KB cells at 3.7 ug/ml after 48 hrs; type: functional, cell-based
Summary of the method: (§1)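 KB (human oral epidermoid carcinoma) or L1210 (mouse leukemia) cells were incubated at 37 °C for 48 h in medium with graded concentrations of compound, dissolved in 0.6% Me2SO. IC50 was read from a plot of log concentration against growth rate of the treated cells.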

L1210 = experiment: Cytotoxicity against mouse L1210 cells at 5.1 ug/ml after 48 hrs; type: functional, cell-based; summary of the method: as §1
Cryptococcus neoformans = experiment: Antimicrobial activity against Cryptococcus neoformans IFM46914; type: functional
Trichophyton benhamiae [1] = experiment: Antimicrobial activity against Trichophyton mentagrophytes; type: functional, Arthroderma benhamiae
Trichophyton benhamiae [2] = experiment: Antimicrobial activity against Trichophyton mentagrophytes IFM45110; type: functional, Arthroderma benhamiae

| SMILES | MIC (Micrococcus luteus) | MIC (Cryptococcus neoformans) | MIC (Trichophyton benhamiae [1]) | MIC (Trichophyton benhamiae [2]) | Activity (Staphylococcus aureus) | Activity (KB) | Activity (L1210) |
| --- | --- | --- | --- | --- | --- | --- | --- |
| C=C1CC[C@@H]2CCC3=C([C@@H](C/C(C)=C/[C@@H](OC(C)=O)C1)NC3=O)C2(C)C [CESPITULACTAM E] | – | – | 4.16 µg/mL (≈ 11.6 µM) | – | inactive | inactive | inactive |
| C=C1CC[C@@H]2CCC3=C(C2(C)C)[C@@](O)(C/C(C)=C/[C@@H](O)C1)NC3=O | – | – | – | – | inactive | inactive | inactive |
| C=C1CC[C@@H]2CCC3=C([C@@H](C/C(C)=C/[C@@H](O)C1)N(C)C3=O)C2(C)C | – | – | – | – | inactive | inactive | inactive |

The next lines start with results.

| MIC (Micrococcus luteus) | MIC (Cryptococcus neoformans) | MIC (Trichophyton benhamiae [1]) | MIC (Trichophyton benhamiae [2]) | SMILES | Activity (Staphylococcus aureus) | Activity (KB) | Activity (L1210) |
| --- | --- | --- | --- | --- | --- | --- | --- |
| 4.16 µg/mL (≈ 13.2 µM) | – | – | – | C=C1CC[C@@H]2CCC3=C([C@@H](C/C(C)=C/[C@@H](O)C1)NC3=O)C2(C)C [CESPITULACTAM D] | inactive | inactive | inactive |
| 4.16 µg/mL (≈ 9.07 µM) | 4.16 µg/mL (≈ 9.07 µM) | 4.16 µg/mL (≈ 9.07 µM) | – | C=C1CC[C@@H]2CCC3=C([C@@H](C/C(C)=C/[C@@H](O)C1)N(CCc1c[nH]c4ccccc14)C3=O)C2(C)C [CESPITULACTAM J] | inactive | inactive | inactive |
| – | – | – | 2.08 µg/mL (≈ 5.79 µM) | C=C1CC[C@@H]2CCC3=C(C2(C)C)[C@@](O)(C/C(C)=C/[C@@H](O)C1)N(CC)C3=O [CESPITULACTAM G] | inactive | inactive | inactive |
| 4.16 µg/mL (≈ 9.55 µM) | 4.16 µg/mL (≈ 9.55 µM) | – | – | C=C1CC[C@@H]2CC[C@@H]3C(=O)N(CCc4ccc(O)cc4)C(=C3C2(C)C)C/C(C)=C/[C@@H](O)C1 [CESPITULACTAM K] | inactive | Active | Active |
| – | 4.16 µg/mL (≈ 12.6 µM) | – | – | C=C1CC[C@@H]2CCC3C(=O)N/C(=C/C(C)CC(=O)C1)C3(O)C2(C)C (stereo partly drawn) | inactive | inactive | inactive |
